APJ antagonist: antagonists of human apelin receptor APJ, primary screen, CHO-K1 cells, beta-arrestin complementation, luminescence | P35414 | inhibition, % at 20 µM | actives 0.32% (n = 330,000) | AID 2521, 2010;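 active = inhibition above about 40% at 20 µM, limit read from the data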;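 also: cells challenged with 10 nM apelin-13 agonist together with compound; plate controls were apelin-13 plus DMSO wells for no effect and DMSO wells lacking apelin-13 for full effect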
CCR6 antagonist: CCR6 receptor antagonists, primary screen, cell-based, CHO-K1, luminescence, beta-arrestin, uHTS. C-C chemokine receptor type 6 (Homo sapiens), P51684. CHO-K1 CCR6 PathHunter beta-arrestin, CCL20-stimulated. inhibition, % at 20 µM. actives 0.49% (n = 340,000). AID 493098, 2011;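 active = compounds whose inhibition of the agonist-driven luminescence signal at 20 µM reaches about 50%, limit read from the data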;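 also: cells stimulated with CCL20 at 14 nM final; plate controls were DMSO with CCL20 for no effect and DMSO without agonist for full effect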
Target sequence (P51684 whole entry, looked up): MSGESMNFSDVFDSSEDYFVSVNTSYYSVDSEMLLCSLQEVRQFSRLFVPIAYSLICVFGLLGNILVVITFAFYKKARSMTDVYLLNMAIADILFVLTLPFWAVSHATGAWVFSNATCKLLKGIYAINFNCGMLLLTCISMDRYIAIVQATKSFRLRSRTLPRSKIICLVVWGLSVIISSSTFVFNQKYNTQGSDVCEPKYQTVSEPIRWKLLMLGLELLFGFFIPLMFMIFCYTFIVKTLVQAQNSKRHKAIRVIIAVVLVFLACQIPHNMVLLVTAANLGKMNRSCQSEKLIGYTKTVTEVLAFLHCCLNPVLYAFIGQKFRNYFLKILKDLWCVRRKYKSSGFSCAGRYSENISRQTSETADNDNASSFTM
CXCR6 inh: CXCR6 receptor inhibitors, primary screen, cell-based, beta-arrestin, luminescence, CHO-K1 PathHunter, 1536-well; inhibition, % at 20 µM; AID 602244, 2012; actives 0.36% (n = 360,000); in the data active = inhibition above about 34%, passing the limit was not always enough;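 also: antagonist mode with CXCL16 agonist at 10 nM final; 0% = 10 nM CXCL16 with DMSO and 100% = unstimulated wells without agonist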
APJ ag: agonists of human apelin receptor APJ, primary screen, CHO-K1 cells, PathHunter beta-arrestin, luminescence; AID 2520, 2010; activation, % at 20 µM; 0% DMSO wells, 100% apelin; actives 0.11% (n = 330,000); P35414;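 active = activation more than six SD over the plate average, tested at 20 µM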;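 also: 0% = DMSO alone and 100% = apelin-13 at 10 nM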
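Incubation: overnight seeding, 90 min compound at 25 °C, 1 h detection; test system: PathHunter CHO-K1 APJ (AGTRL-1) beta-arrestin reporter cells; amount: 1000 cells/well; doses: one dose, 20 µM compound, 1% DMSO; measured by: beta-gal luminescence; measure: agonist-driven arrestin binding to APJ; benchmarks: negative DMSO alone, positive Apelin-13 at 10 nM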
EBI2 block: EBI2 receptor antagonists, beta-arrestin recruitment, primary screen, cell-based, luminescence, 7a,25-OHC stimulation, uHTS; actives 0.81% (n = 360,000); G-protein coupled receptor 183 (Homo sapiens), P32249; inhibition, % at 5 µM; AID 651636, 2012; 7a,25-OHC stimulated; in the data active = inhibition above about 38%;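 also: enzyme fragment complementation signal reports receptor beta-arrestin coupling in cells; 0% = agonist plus DMSO wells and 100% = wells without agonist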
EBI2 conf: EBI2 antagonist hit retest, beta-arrestin, confirmation, cell-based, single concentration, luminescence, 7a,25-OHC stimulation; shares compounds with EBI2 block; 7a,25-OHC antagonism; inhibition, % at 5 µM; actives 29% (n = 2,400); AID 651997, 2013;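 active = inhibition of at least 50%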
EBI2 agonist: EBI2 agonist activity of antagonist hits, confirmation, counter-screen for EBI2 antagonist project, cell-based, single concentration, agonist mode, luminescence; shares compounds with EBI2 block; EBI2-expressing cells, 60 min; 0% vehicle, 100% 7α,25-dihydroxycholesterol control; activation, % at 5 µM; 2,400 tested, under 10 active; AID 652000, 2013;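 active = activation of at least 50%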
bGal cs: E. coli beta-galactosidase enzyme inhibition, confirmation, counter-screen for EBI2 antagonist project, biochemical, luminescence, single concentration; purified beta-galactosidase, luminescent Galacton Star, 15 min; AID 652176, 2013; shares compounds with EBI2 block; actives 1% (n = 2,400); inhibition, % at 5 µM;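 active = replicate-average signal at least 3 plate SD below neutral wells, shown as high inhibition, flagging enzyme-inhibiting false positives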;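 also: 0% = DMSO wells with enzyme and 100% = wells lacking enzyme; higher means stronger loss of beta-gal luminescence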
Active calls of the source: *. Hits are enriched below; roughly 1.5% of the tested compounds scored in any of these assays.

For CN(C(=O)Oc1ccc(C(=O)c2ccc(Cl)cc2)cc1)c1ccccc1 the results were APJ antagonist 4.2, CCR6 antagonist -7.8, CXCR6 inh -1.5, APJ ag 1.5, EBI2 block 79.0*, EBI2 conf 56.1*, EBI2 agonist -0.8 and bGal cs -11.1.
Screening CCCC1(CC(C)CC)C(=O)NC(=O)NC1=O (centres undefined) returned CXCR6 inh -4.3 and EBI2 block 9.8.
COC(=O)C1=C(c2ccc(OCc3ccccc3)cc2)C[C@@H]2CC[C@H]1N2C(=O)NCc1cccc(OC)c1 was read as APJ antagonist -7.6, CCR6 antagonist 16.3, CXCR6 inh 15.1, APJ ag -1.6, EBI2 block 57.3*, EBI2 conf 54.1*, EBI2 agonist -0.9 and bGal cs 6.1.
O=C1NC(=O)C(=Cc2ccc(-c3ccc(S(=O)(=O)N4CCOCC4)cc3)o2)C(=O)N1 was read as APJ antagonist -8.5, CCR6 antagonist -4.2, CXCR6 inh 5.1, APJ ag 9.4 and EBI2 block -3.0.
`COCCCNC(=O)c1c(N)n(Cc2ccco2)c2nc3ccccc3nc12` gave APJ antagonist 6.0, CCR6 antagonist -2.9, CXCR6 inh 5.1, APJ ag 0.2 and EBI2 block 10.2.
For COc1ccc2c(c1)C13CCN4CC5=CCOC6CC(=O)N2C1C6C5CC43 (centres undefined) the results were CXCR6 inh -5.0 and EBI2 block -8.2.
`CN1CCCC2c3ccccc3CCC21` (centres undefined) gave CXCR6 inh 4.1 and EBI2 block -18.0.

Assay outcomes (PubChem)
